Measured values taken from ChEMBL document CHEMBL1212860, “Further optimization of novel pyrrole 3-carboxamides for targeting serotonin 5-HT(2A), 5-HT(2C), and the serotonin transporter as a potential antidepressant” (Bioorg Med Chem, 2010).
pIC50: −log10 of the molar value.

What was measured:
[1] = target: T1, 5-hydroxytryptamine receptor 2C (Homo sapiens, UniProt P28335); test: Displacement of [3H]mesulergine from human recombinant 5HT2C expressed in CHOK1 cells; type: cell-based, CHO-K1
T1 sequence (P28335 whole entry): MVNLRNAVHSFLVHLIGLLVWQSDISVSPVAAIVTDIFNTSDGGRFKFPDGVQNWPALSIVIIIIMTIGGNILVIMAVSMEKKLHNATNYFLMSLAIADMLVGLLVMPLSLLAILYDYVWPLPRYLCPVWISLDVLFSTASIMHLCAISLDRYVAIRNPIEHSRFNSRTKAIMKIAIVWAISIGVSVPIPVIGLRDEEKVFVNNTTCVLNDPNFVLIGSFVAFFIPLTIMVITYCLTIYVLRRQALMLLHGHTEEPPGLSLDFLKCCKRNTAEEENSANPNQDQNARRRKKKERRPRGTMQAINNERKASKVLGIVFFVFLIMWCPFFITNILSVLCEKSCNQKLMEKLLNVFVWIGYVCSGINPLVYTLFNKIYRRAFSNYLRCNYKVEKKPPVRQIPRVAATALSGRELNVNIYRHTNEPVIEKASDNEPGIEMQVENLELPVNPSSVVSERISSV
Summary of the method: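 Frozen CHO-K1 membranes with human recombinant 5-HT2C were incubated with 1.3 nM [3H]mesulergine in 50 mM Tris-HCl pH 7.4 with 0.1% ascorbic acid and 4 mM CaCl2 for 60 min at 27 °C. Nonspecific binding was set with 100 mianserin. Stopped by rapid filtration on glass fibre presoaked in 0.5% PEI.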

[2] = target: 5-hydroxytryptamine receptor 2A (Homo sapiens, UniProt P28223); test: Displacement of [3H]ketanserin from human recombinant 5HT2A expressed in CHOK1 cells; type: cell-based, CHO-K1
Summary of the method: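 Human recombinant 5-HT2A membranes from CHO-K1 cells were incubated with 1 nM [3H]ketanserin, with mianserin defining nonspecific binding. Incubation was 60 min at 27 °C in 50 mM Tris-HCl pH 7.4 with 4 mM CaCl2 and 0.1% ascorbic acid. Filtered on glass fibre presoaked in 0.5% PEI, washed, and counted. IC50 by nonlinear regression from 7–8 concentrations in duplicate.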

[3] = target: Sodium-dependent serotonin transporter (Homo sapiens, UniProt P31645); test: Displacement of [3H]imipramine from human SERT expressed in HEK293 cells; type: cell-based
Summary of the method: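 Membranes from 293 cells expressing SERT were incubated with 2 nM [3H]imipramine in 50 mM Tris-HCl pH 7.4 with 120 mM NaCl and 5 mM KCl for 30 min at 27 °C. Filtered through glass fibre presoaked in 0.5% PEI, then washed with ice-cold 50 mM Tris-HCl pH 7.4 containing 0.9% NaCl.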

[4] = target: Voltage-gated inwardly rectifying potassium channel KCNH2 (Homo sapiens, UniProt Q12809); test: Inhibition of human recombinant ERG channel expressed in HEK293 cells
Mus musculus = test: Locomotor activity in mouse assessed as distance traveled by animal in horizontal locomotion at 25 mg/kg, po after 60 mins measured for 30 mins by spontaneous locomotor activity; type: functional
Summary of the method: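 Mice were dosed orally at 25 mg/kg and acclimated to the chamber for 10 min. Horizontal distance travelled (cm) was then recorded over 30 min by automated video tracking. Testing ran between 09:00 and 17:00 h. Mean ± SEM of 6–7 mice.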

Sodium-dependent serotonin transporter, sequence (P31645 whole entry): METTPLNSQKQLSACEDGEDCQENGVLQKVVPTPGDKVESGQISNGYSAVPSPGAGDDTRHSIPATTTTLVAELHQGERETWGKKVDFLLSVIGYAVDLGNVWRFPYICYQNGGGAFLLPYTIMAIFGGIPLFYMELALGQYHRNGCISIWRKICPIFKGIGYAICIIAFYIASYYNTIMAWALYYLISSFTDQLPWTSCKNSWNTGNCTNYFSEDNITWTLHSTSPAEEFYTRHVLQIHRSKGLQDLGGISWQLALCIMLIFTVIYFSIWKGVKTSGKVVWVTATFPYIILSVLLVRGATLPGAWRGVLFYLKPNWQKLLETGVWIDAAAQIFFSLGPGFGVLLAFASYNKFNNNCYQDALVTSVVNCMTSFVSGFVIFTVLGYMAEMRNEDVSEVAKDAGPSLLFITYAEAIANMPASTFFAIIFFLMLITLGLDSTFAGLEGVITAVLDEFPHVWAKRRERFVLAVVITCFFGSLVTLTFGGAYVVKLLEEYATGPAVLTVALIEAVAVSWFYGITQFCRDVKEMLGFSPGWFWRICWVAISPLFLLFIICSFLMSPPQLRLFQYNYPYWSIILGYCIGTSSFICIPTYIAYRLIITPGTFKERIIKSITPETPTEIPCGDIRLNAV
5-hydroxytryptamine receptor 2A, sequence (P28223 whole entry): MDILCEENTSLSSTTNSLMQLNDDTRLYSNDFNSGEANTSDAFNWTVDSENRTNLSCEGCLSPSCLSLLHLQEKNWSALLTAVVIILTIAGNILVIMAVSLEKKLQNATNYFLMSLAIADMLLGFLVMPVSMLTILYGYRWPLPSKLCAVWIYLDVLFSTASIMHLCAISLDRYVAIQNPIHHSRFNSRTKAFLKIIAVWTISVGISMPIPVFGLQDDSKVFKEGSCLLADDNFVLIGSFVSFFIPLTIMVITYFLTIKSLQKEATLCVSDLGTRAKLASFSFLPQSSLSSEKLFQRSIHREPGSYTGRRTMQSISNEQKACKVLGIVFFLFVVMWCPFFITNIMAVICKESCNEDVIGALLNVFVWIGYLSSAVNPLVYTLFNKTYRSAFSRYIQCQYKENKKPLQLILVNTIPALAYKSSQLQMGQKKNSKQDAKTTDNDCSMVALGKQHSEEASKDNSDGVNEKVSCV
Voltage-gated inwardly rectifying potassium channel KCNH2, sequence (Q12809 whole entry): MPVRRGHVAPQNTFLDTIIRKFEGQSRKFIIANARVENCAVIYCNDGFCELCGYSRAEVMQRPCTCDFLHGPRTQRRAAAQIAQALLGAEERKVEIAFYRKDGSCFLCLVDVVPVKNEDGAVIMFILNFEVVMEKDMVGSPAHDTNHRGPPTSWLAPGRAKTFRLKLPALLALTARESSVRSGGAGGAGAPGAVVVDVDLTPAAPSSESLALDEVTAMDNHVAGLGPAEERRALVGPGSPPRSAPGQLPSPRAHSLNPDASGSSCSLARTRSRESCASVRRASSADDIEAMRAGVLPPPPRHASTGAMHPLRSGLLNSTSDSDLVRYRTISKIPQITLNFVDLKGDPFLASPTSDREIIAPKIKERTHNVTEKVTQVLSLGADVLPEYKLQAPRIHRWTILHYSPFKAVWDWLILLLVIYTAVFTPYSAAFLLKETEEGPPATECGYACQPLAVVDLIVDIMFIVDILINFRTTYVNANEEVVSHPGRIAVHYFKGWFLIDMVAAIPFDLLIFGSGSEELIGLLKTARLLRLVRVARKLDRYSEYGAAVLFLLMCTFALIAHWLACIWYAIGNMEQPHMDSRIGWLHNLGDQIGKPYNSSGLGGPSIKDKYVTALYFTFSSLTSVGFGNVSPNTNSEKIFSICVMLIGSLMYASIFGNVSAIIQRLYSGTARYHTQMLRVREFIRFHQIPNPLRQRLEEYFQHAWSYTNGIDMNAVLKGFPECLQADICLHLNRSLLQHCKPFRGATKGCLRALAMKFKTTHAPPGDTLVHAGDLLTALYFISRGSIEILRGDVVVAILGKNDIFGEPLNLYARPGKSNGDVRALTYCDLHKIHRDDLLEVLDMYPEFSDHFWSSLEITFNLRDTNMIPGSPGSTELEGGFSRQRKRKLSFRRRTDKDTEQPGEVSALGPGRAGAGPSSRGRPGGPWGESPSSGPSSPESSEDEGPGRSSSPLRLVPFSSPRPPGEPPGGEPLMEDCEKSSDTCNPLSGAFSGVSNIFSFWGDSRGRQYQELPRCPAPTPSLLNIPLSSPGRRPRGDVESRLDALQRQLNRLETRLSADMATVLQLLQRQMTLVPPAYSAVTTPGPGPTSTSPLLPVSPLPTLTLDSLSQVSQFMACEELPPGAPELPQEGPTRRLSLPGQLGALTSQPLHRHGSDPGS

| SMILES | pIC50 [1] | pIC50 [2] | pIC50 [3] | pIC50 [4] | Activity (Mus musculus) [cm] |
| --- | --- | --- | --- | --- | --- |
| CCCn1c(-c2ccccc2)cc(C(=O)NCCCN2CCN(c3cccc4cccnc34)CC2)c1C | 6.38 | 6.68 | 7.09 | – | – |
| Cc1[nH]c(-c2ccccc2)cc1C(=O)NCCCN1CCN(c2cccc(Cl)c2Cl)CC1 | – | – | – | 7.00 | – |
| CCCn1c(-c2ccccc2)cc(C(=O)NCCCN2CCN(c3cccc(Br)c3)CC2)c1C | 6.20 | 6.66 | 6.65 | – | – |
| Cc1c(C(=O)NCCCN2CCN(c3ccncc3)CC2)cc(-c2ccccc2)n1C | 5.28 | 5.34 | < 5.00 | – | – |
| Cc1ccc2cccc(N3CCN(CCCNC(=O)c4cc(-c5ccccc5)n(C)c4C)CC3)c2n1 | 6.19 | 6.08 | 6.52 | – | – |
| CCCn1c(-c2ccccc2)cc(C(=O)NCCCN2CCN(c3cccc(OC)c3)CC2)c1C | 6.34 | 6.82 | 6.49 | – | – |
| CCCn1c(-c2ccccc2)cc(C(=O)NCCCN2CCN(c3cccc(Cl)c3Cl)CC2)c1C | – | – | – | 6.27 | – |
| CCn1c(-c2ccc(Cl)cc2)cc(C(=O)NCCCN2CCN(c3cccc(Cl)c3Cl)CC2)c1C | 7.66 | 6.82 | 6.20 | – | – |
| Cc1cccc(N2CCN(CCCNC(=O)c3cc(C(C)(C)C)n(C)c3C)CC2)c1C | 5.94 | 6.41 | 6.60 | – | – |
| CCCn1c(-c2ccccc2)cc(C(=O)NCCCN2CCN(c3cc(F)ccc3F)CC2)c1C | 6.00 | 6.87 | 6.07 | – | – |
| CCCn1c(-c2ccccc2)cc(C(=O)NCCCN2CCN(c3cccc(C(F)(F)F)c3)CC2)c1C | 6.21 | 6.39 | 6.42 | – | – |
| Cc1c(C(=O)NCCCN2CCN(c3ccccc3Br)CC2)cc(-c2ccccc2)n1C | 6.20 | 6.66 | 6.65 | – | – |
| Cc1cccc(N2CCN(CCNC(=O)c3cc(C(C)(C)C)n(C)c3C)CC2)c1C | 5.65 | 7.44 | 6.04 | 4.93 | – |
| CCCn1c(-c2ccccn2)cc(C(=O)NCCCN2CCN(c3cccc(Cl)c3Cl)CC2)c1C | – | – | – | 6.00 | – |

Now from value to compound, other results behind:

| pIC50 [1] | pIC50 [2] | pIC50 [3] | SMILES | pIC50 [4] | Activity (Mus musculus) [cm] |
| --- | --- | --- | --- | --- | --- |
| 6.66 | – | – | Cc1[nH]c(-c2ccccn2)cc1C(=O)NCCCN1CCN(c2cccc(Cl)c2Cl)CC1 | – | – |
| 7.46 | – | – | Cc1c(C(=O)N(C)CCCN2CCN(c3cccc(Cl)c3Cl)CC2)cc(-c2ccccc2)n1C | 6.30 | – |
| 7.80 | 7.48 | 7.11 | Cc1c(C(=O)NCCN2CCN(c3cccc(Cl)c3Cl)CC2)c(C)n(C)c1-c1ccccc1 | – | – |
| 7.68 | – | – | CCCn1c(-c2ccccc2)cc(C(=O)N(C)CCCN2CCN(c3cccc(Cl)c3Cl)CC2)c1C | – | – |
| 6.63 | 6.45 | 7.66 | Cc1c(C(=O)NCCCN2CCN(c3cccc4cccnc34)CC2)cc(-c2ccccc2)n1C | – | – |
| 6.63 | – | 7.19 | Cc1c(Cl)cccc1N1CCN(CCNC(=O)c2cc(-c3ccccc3)n(C)c2C)CC1 | – | 7100 |
| 7.04 | 6.68 | 8.15 | Cc1c(C(=O)NCCCN2CCN(c3cccc(Cl)c3Cl)CC2)cc(-c2cccnc2)n1C | 5.17 | – |
| 6.96 | 7.30 | 7.35 | Cc1c(C(=O)NCCN2CCN(c3cccc(Cl)c3Cl)CC2)cc(C(C)(C)C)n1C | – | – |
| 6.49 | 7.27 | 6.55 | CCCn1c(-c2ccccc2)cc(C(=O)NCCCN2CCN(c3ccc(Cl)c(Cl)c3)CC2)c1C | – | – |
| 7.92 | 7.77 | 6.79 | CCCn1c(-c2ccccc2)cc(C(=O)N(C)CCCN2CCN(c3cccc(C)c3C)CC2)c1C | 6.15 | – |
| 6.68 | 7.27 | 6.50 | Cc1c(Cl)cccc1N1CCN(CCNC(=O)c2cc(C(C)(C)C)n(C)c2C)CC1 | – | 6217 |
